Tests used:
[1] = test system: Onchocerca volvulus; experiment: Mean motility score for treated Onchocerca volvulus excluding LLCMK2 feeder cells at a concentration of 3.1*10e-6 M at 24 h
[2] = test system: Onchocerca volvulus; experiment: Colorimetric quantification of male Onchocerca volvulus viability, expressed as % inhibition of formazan formation at 3.1*10e-6 M conc. by using tetrazolium Dye MTT assay; format: functional
Summary of the method: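 Male O. volvulus dissected from human nodules within 24 h (kept in medium on ice), cultured without feeder cells in medium with 10% serum; drug from DMSO stock. MTT after 96 h: single worm, 0.5 mg/mL MTT, 30 min at 36.5 °C, formazan dissolved in DMSO 1 h at room temperature, absorbance 490 nm against DMSO blank.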

[3] = test system: Onchocerca gutturosa; experiment: Mean motility score for treated Onchocerca gutturosa involving LLCMK2 feeder cells at a concentration of 5*10e-5 M at 4 h; format: functional
Summary of the method: (§1)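 Single male O. gutturosa worms (obtained following abattoir slaughter) per well in Eagle's MEM with 10% heat-inactivated fetal calf serum, penicillin, streptomycin, amphotericin B and bicarbonate, over LLCMK2 feeder cells, 5% CO2 in air. Drug dissolved in DMSO; controls received matched DMSO ≤0.016%. Motility scored 0 (immotile) to 10 (maximum control activity) every 30 min to 4.5 h, then days 1, 2, 3, 4, 7.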

[4] = test system: Onchocerca volvulus; experiment: Mean motility score for treated Onchocerca volvulus excluding LLCMK2 feeder cells at a concentration of 3.1*10e-6 M at 96 h
[5] = test system: Onchocerca gutturosa; experiment: Mean motility score for treated Onchocerca gutturosa involving LLCMK2 feeder cells at a concentration of 5*10e-5 M at 2.5 h; format: functional
Summary of the method: as §1

[6] = test system: Onchocerca gutturosa; experiment: Mean motility score for treated Onchocerca gutturosa involving LLCMK2 feeder cells at a concentration of 3.05*10e-9 M at 72 h; format: functional
Summary of the method: as §1

[7] = test system: Onchocerca gutturosa; experiment: Mean motility score for treated Onchocerca gutturosa involving LLCMK2 feeder cells at a concentration of 5*10e-5 M at 0.5 h; format: functional
Summary of the method: as §1

[8] = test system: Onchocerca volvulus; experiment: Mean motility score for treated Onchocerca volvulus excluding LLCMK2 feeder cells at a concentration of 3.1*10e-6 M at 0.5 h
[9] = test system: Onchocerca gutturosa; experiment: Colorimetric quantification of male Onchocerca gutturosa viability, expressed as % inhibition of formazan formation at 5*10e-5 M conc. by using tetrazolium Dye MTT assay; format: functional
Summary of the method: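 Single intact male O. gutturosa, cultured with LLCMK2 feeder cells in MEM + 10% heat-inactivated FCS (5% CO2), drug added from DMSO (≤0.016% DMSO in controls). MTT read after 168 h: worm in 0.5 mg/mL MTT, 30 min at 36.5 °C, formazan solubilized in DMSO 1 h at room temperature, absorbance 490 nm vs DMSO blank.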

[10] = test system: Onchocerca gutturosa; experiment: Mean motility score for treated Onchocerca gutturosa involving LLCMK2 feeder cells at a concentration of 3.05*10e-9 M at 24 h; format: functional
Summary of the method: as §1

[11] = test system: Onchocerca gutturosa; experiment: Mean motility score for treated Onchocerca gutturosa involving LLCMK2 feeder cells at a concentration of 5*10e-5 M at 1.5 h; format: functional
Summary of the method: as §1

[12] = test system: Onchocerca gutturosa; experiment: Mean motility score for treated Onchocerca gutturosa involving LLCMK2 feeder cells at a concentration of 5*10e-5 M at 48 h; format: functional
Summary of the method: (§2)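 Single male O. gutturosa worms per well in Eagle's MEM with 10% heat-inactivated fetal calf serum, antibiotics and bicarbonate, over LLCMK2 feeder cells, 5% CO2 in air. Test chemical dissolved in DMSO and diluted into medium; control wells got matched DMSO not exceeding 0.016%. Motility scored 0 (immotile) to 10 (maximum control motility) every 30 min for 4.5 h, then at 1, 2, 3, 4 and 7 days.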

[13] = test system: Onchocerca volvulus; experiment: Mean motility score for treated Onchocerca volvulus excluding LLCMK2 feeder cells at a concentration of 5*10e-5 M at 96 h
[14] = test system: Onchocerca gutturosa; experiment: Mean motility score for treated Onchocerca gutturosa involving LLCMK2 feeder cells at a concentration of 3.05*10e-9 M at 48 h; format: functional
Summary of the method: as §1

[15] = test system: Onchocerca gutturosa; experiment: Mean motility score for treated Onchocerca gutturosa involving LLCMK2 feeder cells at a concentration of 3.05*10e-9 M at 4.5 h; format: functional
Summary of the method: as §1

[16] = test system: Onchocerca volvulus; experiment: Mean motility score for treated Onchocerca volvulus excluding LLCMK2 feeder cells at a concentration of 5*10e-5 M at 72 h
[17] = test system: Onchocerca volvulus; experiment: Mean motility score for treated Onchocerca volvulus excluding LLCMK2 feeder cells at a concentration of 3.1*10e-6 M at 1 h
[18] = test system: Onchocerca volvulus; experiment: Mean motility score for treated Onchocerca volvulus excluding LLCMK2 feeder cells at a concentration of 5*10e-5 M at 0.5 h
[19] = test system: Onchocerca volvulus; experiment: Mean motility score for treated Onchocerca volvulus excluding LLCMK2 feeder cells at a concentration of 3.1*10e-6 M at 2 h
[20] = test system: Onchocerca gutturosa; experiment: Mean motility score for treated Onchocerca gutturosa involving LLCMK2 feeder cells at a concentration of 5*10e-5 M at 2 h; format: functional
Summary of the method: as §1

[21] = test system: Acanthocheilonema viteae; experiment: anti-filarial Activity was measured against Acanthocheilonema viteae in jirds at 25 mg/kg/day(5 days) dose; format: functional
Summary of the method: (§3)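 Jirds with established B. pahangi or A. viteae infections were given drug once daily for 5 days by subcutaneous injection, at the maximum tolerated dose and, where supply allowed, graded lower doses. Tolerance was first checked in noninfected jirds with a single 200 mg/kg oral or subcutaneous dose, watching 72 h for excessive weight loss or death. Macrofilarial suppression was the read-out.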

[22] = test system: Onchocerca gutturosa; experiment: Mean motility score for treated Onchocerca gutturosa involving LLCMK2 feeder cells at a concentration of 5*10e-5 M at 3 h; format: functional
Summary of the method: as §1

[23] = test system: Onchocerca gutturosa; experiment: Mean motility score for treated Onchocerca gutturosa involving LLCMK2 feeder cells at a concentration of 3.05*10e-9 M at 4 h; format: functional
Summary of the method: as §1

[24] = test system: Onchocerca gutturosa; experiment: Mean motility score for treated Onchocerca gutturosa involving LLCMK2 feeder cells at a concentration of 5*10e-5 M at 3.5 h; format: functional
Summary of the method: as §1

[25] = test system: Onchocerca gutturosa; experiment: Mean motility score for treated Onchocerca gutturosa involving LLCMK2 feeder cells at a concentration of 5*10e-5 M at 96 h; format: functional
Summary of the method: as §2

[26] = test system: Onchocerca volvulus; experiment: Mean motility score for treated Onchocerca volvulus excluding LLCMK2 feeder cells at a concentration of 5*10e-5 M at 1.5 h
[27] = test system: Onchocerca volvulus; experiment: Mean motility score for treated Onchocerca volvulus excluding LLCMK2 feeder cells at a concentration of 3.1*10e-6 M at 72 h
[28] = test system: Acanthocheilonema viteae; experiment: anti-filarial Activity was measured against Acanthocheilonema viteae in jirds at 12.5 mg/kg/day(5 days) dose; format: functional
Summary of the method: as §3

[29] = test system: Onchocerca volvulus; experiment: Mean motility score for treated Onchocerca volvulus excluding LLCMK2 feeder cells at a concentration of 3.1*10e-6 M at 1.5 h
[30] = test system: Onchocerca gutturosa; experiment: Mean motility score for treated Onchocerca gutturosa involving LLCMK2 feeder cells at a concentration of 3.05*10e-9 M at 96 h; format: functional
Summary of the method: as §1

Row | Structure (SMILES) | Motility [1] | Inhibition [2] | Motility [3] | Motility [4] | Motility [5] | Motility [6] | Motility [7] | Motility [8] | Inhibition [9] | Motility [10] | Motility [11] | Motility [12] | Motility [13] | Motility [14] | Motility [15] | Motility [16] | Motility [17] | Motility [18] | Motility [19] | Motility [20] | further results
1 | C/C(=N\NC(S)=Nc1ccccc1N)c1ccccn1 | 1.6 | 65.3% | 9.5 | 0.4 | 9.5 | 7.5 | 10 | 8 | 72.9% | 7.3 | 9.5 | 8.3 | 0.6 | 6.3 | 7.5 | 2.4 | 5 | 5 | 6 | 8.5 | Suppression [21]: 94%; Motility [22]: 9.3; Motility [23]: 5.8; Motility [24]: 9.5; Motility [25]: 1.5; Motility [26]: 4.4; Motility [27]: 1.2; Suppression [28]: 28%; Motility [29]: 4.4; Motility [30]: 6.8
2 | C/C(=N\NC(=S)N1CCCCCC1)c1ccccn1 | 3.4 | 39.6% | 1.5 | 0 | 3.8 | 6 | 6 | 6.6 | 90.3% | 9.3 | 4.8 | 0 | 0.3 | 6.8 | 9.5 | 1 | 6.6 | 8 | 6.6 | 4.8 | Suppression [21]: 100%; Motility [22]: 2.2; Motility [23]: 7.8; Motility [24]: 2.3; Motility [25]: 0; Motility [26]: 8; Motility [27]: 1; Suppression [28]: -16%; Motility [29]: 6.4; Motility [30]: 5.5

— ChEMBL document CHEMBL1125672, “2-acetylpyridine thiosemicarbazones. 13. Derivatives with antifilarial activity” (1991)
